CSC inhib = blocks cancer stem cells; cancer stem cell-like cells viability, luminescence; AID 2717; 300,000 compounds, 1.1% hits; inhibition, % at 7.5 µM; in the data active = inhibition above about 75%; tested in HMLE shEcad cells
Efflux pump inh = inhibitors of Candida antifungal efflux pumps expressed in yeast; S. cerevisiae Candida pump triplex, Nile Red efflux; inhibition, % at 10 µM; 330,000 compounds, 0.44% hits; AID 485275;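 active = plate passing quality check with inhibition over a set limit, or well fluorescence over plate mean plus 4 SD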;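 also: Nile Red retained in pooled yeast measured as flow cytometry median fluorescence; 0% = buffer negative control and 100% = Enniatin B positive control; higher means more Nile Red kept so more efflux inhibition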
SUMO Mot1 rescue = SUMOylation pathway inhibition by Mot1-301 growth rescue; growth rescue, % at 18.8 µM; S. cerevisiae Mot1-301 growth rescue, ATP luminescence, 38.5C; percent above DMSO median, 100 means doubled; 320,000 compounds, 1% hits;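 active = every valid replicate shows activation above 250% relative to neutral control wells; inactive = the rest, any valid replicate at or below 250%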;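 also: OY570 slx delta 5 strain wells were the positive control but not used for scaling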
WT yeast gro inh = growth inhibition of WT yeast, mitochondrial fusion screen | 190,000 compounds, 2.1% hits | inhibition, % at 10 µM | mitochondrial fusion phenotypic screen, WT strain; in the data active = inhibition above about 58%; tested in S. cerevisiae
T cruzi inh = blocks replication of Trypanosoma cruzi; T. cruzi beta-gal in NIH3T3, luminescence, 90 h; inhibition, % (concentration not given with the values); 300,000 compounds, 1.4% hits;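 active = mean inhibition across valid replicates above about 55%, limit read from the data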;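 also: signal also drops with host cell toxicity which is not excluded here; 0% = plate median of DMSO wells and 100% = zero luminescence signal; higher percent means less beta-gal luminescence so fewer parasites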
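Test system: β-gal T. cruzi (Tulahuen C4) inside NIH/3T3 cells / Quantity: 5,000 cells/well / Measured by: luminescence from GalScreen with 0.05% NP40, read after 60 min / Medium: DMEM plus 2% FBS / Measure: parasite load inhibition, % / Reagent: Tulahuen C4 trypomastigotes, 5000/well / Schedule: co-culture of at least 90 h after 3 h attachment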
Beta apoptosis = blocks beta cell apoptosis. INS-1E cytokine-induced death, ATP luminescence, 48 h; percent of positive-control rescue, neutral wells zero. protection from apoptosis, % (concentration not given with the values). 300,000 compounds, 0.8% hits;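 active = Every replicate reaches about 75%, or at least half do and their mean reaches it too, limit read from the data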;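 also: 0% = cytokine-treated negative control wells and 100% = positive control rescue; higher means more ATP so stronger rescue from cytokine killing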
The depositor's hits bear a star; ? = inconclusive; / = not tested or not shown; + = active, no number. Rows were chosen to be rich in hits. Some 4.8% of all compounds tested hit in one or more screens of this group.

SMILES	CSC inhib	Efflux pump inh	SUMO Mot1 rescue	WT yeast gro inh	T cruzi inh	Beta apoptosis
COc1cc2c(cc1OC)C(c1ccccc1F)NCC2 (stereo unspecified)	-13	0	-4	/	29	-2
Cc1ccc(NNC(=O)c2cc(C)on2)c(C)c1	26	0	4	/	23	0
COc1ccc(/C=C/C(=O)OCC(=O)Nc2ccc3[nH]c(=O)[nH]c3c2)cc1OC	-5	0	-7	/	-7	-4
CCCCCCc1nc2ccccc2c(=O)n1NC(=O)c1c(O)c2cccc3c2n(c1=O)CCC3	/	/	/	65*	-23	/
c1ccc(Cc2nn[nH]n2)cc1	0	0	-10	-17	-4	1
Cc1ccc(N/C(N)=N/c2nc(C)cc(N3CCCCC3)n2)c(C)c1	7	0	-7	17	69*	111*
COc1cc(C(=O)Nc2sc(C)c(C)c2C(=O)O)cc(OC)c1OC	13	0	-7	-12	-10	5
CC(C)Cc1ccc(CN2CCCC(NC(=O)c3cnc4ccccn4c3=O)C2)cc1 (stereo unspecified)	-2	-3	-2	/	55*	-7
NC(=O)c1nc[nH]c1C(=O)Nc1cccc(C(F)(F)F)c1	-39	0	-3	/	/	4
COc1ccc(N(C(=O)CCl)C(C(=O)NCCc2ccccc2)c2cccs2)cc1 (stereo unspecified)	111*	0	164	55	12	-4
O=C(NC(NC(=S)Nc1cccc(C(=O)O)c1)C(Cl)(Cl)Cl)OCc1ccccc1 (stereo unspecified)	-9	0	5	2	-17	-8
Cc1nc2c(-c3ccccc3)c[nH]n2c(=O)c1Cc1ccccc1	13	0	288	-13	62*	39
O=C(O)CCNS(=O)(=O)c1ccc2c(c1)OCCCO2	3	0	-8	5	2	-4
CN(Cc1ccccc1)S(=O)(=O)c1ccc(Cl)c(C(=O)NCCCN2CCOCC2)c1	55	0	9	/	17	-4
Cc1ccc(C)c(N2CCN(C(=O)C3CCN(c4nc(C)cc(C)n4)CC3)CC2)c1	10	0	64	67*	26	8
Cc1nc2sccn2c(=O)c1S(=O)(=O)NCC(C)c1ccccc1 (stereo unspecified)	-2	0	249	/	-34	6
C=CCn1c(=O)c2ccccc2n2c(SCC(=O)NCC)nnc12	-6	1	18	/	-13	1
CCOC(=O)C1CCCN(C(=O)c2cc(-c3ccco3)nc3ccccc23)C1 (stereo unspecified)	/	0	/	/	/	/
O=C(c1ccccc1)c1ccc(NCCCn2ccnc2)c([N+](=O)[O-])c1	37	0	7	/	56*	1
c1ccc(-c2c3ccccc3nc3[nH]c4ccccc4c23)cc1	79*	0	-20	32	13	3
c1nc(NCc2ccc3c(c2)OCO3)c2cc(-c3ccc4c(c3)OCCO4)ccc2n1	/	0	95	/	/	99*
O=C(Cc1ccccc1)NNC(=O)Nc1ccccc1	/	0	-1	-2	-20	-4
Cc1cc(C)c(S(=O)(=O)c2cc(F)ccc2C)c(Cl)n1	-1	0	-10	/	65*	-7
CN(C)C(=O)c1cc(C(=O)c2ccc(F)cc2F)c[nH]1	-12	0	2	/	-18	-5
C=CCn1c(SCC2CCCCO2)nc2sc(CC)cc2c1=O (stereo unspecified)	27	0	5	/	26	27
SMILES	CSC inhib	Efflux pump inh	SUMO Mot1 rescue	WT yeast gro inh	T cruzi inh	Beta apoptosis
CCc1ccccc1NC(=S)N(Cc1cccs1)C1CCCC1	-13	0	12	71*	-13	-1
C#CCOCCOCCOCCNc1nc(N2CCN(C(=O)CCCCCCCCCCNC(=O)[C@H]([C@@H](C)CC)n3cc(CCCCCN)nn3)CC2)nc(N2CCN(C(=O)CCCCCCCCCCNC(=O)[C@H](CO)n3cc(CCCCCN)nn3)CC2)n1	3	0	2	/	/	56
Cc1ccc(-c2cc(C(=O)N/N=C/c3ccccc3O)n[nH]2)o1	79*	0	-2	/	37	44
CCOc1ccc(NCc2ccccc2OCc2cccc(F)c2)cc1	58	0	-6	-4	55*	20
O=C(N/N=C/c1ccc([N+](=O)[O-])cc1)c1ccc(COc2ccccc2-c2ccccc2)cc1	35	0	-13	8	61*	9
O=C(CSc1nnc(CCc2ccccc2)n1-c1ccc(Cl)cc1)c1ccccc1	-3	-1	22	67*	7	9
CC(C)(C)C1CCc2sc(C(=O)NNC(=O)CCl)cc2C1 (stereo unspecified)	/	/	/	42	67*	/
Nc1nc(F)nc2c1ncn2[C@@H]1O[C@H](CO)[C@@H](O)[C@@H]1O	-7	0	-19	-8	-2	-6
CC1=CC(C)[C@H](/C=N/n2c(=O)[nH]c3c([nH]c4ccc(Br)cc43)c2=O)C(C)C1 (stereo partly specified)	+	0	-22	7	64*	61
COc1ccc(N2CCN(C3CCCN(C(=O)CCN4CCCCO4)C3)CC2)cc1 (stereo unspecified)	/	/	/	/	-7	/
COc1ccc2c(c1)CCC1=C2NC(=S)NC1c1ccc(N(C)C)cc1 (stereo unspecified)	/	0	-3	81*	66*	-13
CC(=O)c1c(CC(=O)O)[nH]n(-c2nc3ccccc3s2)c1=O	35	0	-33	/	-8	42
Cc1nc2ccccc2n1CCOc1ccccc1	12	0	-14	/	-8	0
Cc1ccc(CNC(=O)CCNC(=O)c2ccco2)cc1	-4	0	13	95*	-12	-3
O=C(Nc1nc(COc2ccccc2)cs1)C12CC3CC(CC(C3)C1)C2	65	0	19	59*	?	7
CN1/C(=C\C(=O)Nc2ccc(Br)cc2)C(C)(C)c2ccccc21	76*	0	118	87*	2	-17
NNC(=O)c1cc2ccccc2cc1NS(=O)(=O)c1ccccc1	-7	0	10	/	-15	-4
CCCCn1c(SCC(=O)NC2CCS(=O)(=O)C2)nc2cc(S(N)(=O)=O)ccc21 (stereo unspecified)	-3	0	-11	-11	-21	-3
CC1=NN(c2ccccc2)C(=O)/C1=C\C=C\c1ccccc1	102*	0	-16	/	-4	39
CC[C@H](CO)Nc1nc(Nc2cccc(Cl)c2)c2ncn(C(C)C)c2n1	82*	0	-13	/	32	62
